Data reported in ChEMBL document CHEMBL5344415, “Synthesis and Characterization of Phenylalanine Amides Active against Mycobacterium abscessus and Other Mycobacteria” (J Med Chem, 2023).
Values after ≈ are worked out from the molar mass of the structure shown.

Tests used:
[1] = system: Mycobacteroides abscessus; assay: Antibacterial activity against MMV688845-resistant Mycobacterium abscessus Bamboo 845R-2.1 harboring rpoB/beta subunit P473L mutation assessed as bacterial growth inhibition incubated for 3 days by optical density based analysis; format: functional; conditions: Bamboo 845R-2.1, 72 h, time 3 day
How it was run: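 Tenfold-point twofold dilution series in 7H9, final DMSO 1 %. Final ranges typically 50–0.098 or 6.25–0.012 μM. Mid-log culture added to an initial OD₆₀₀ of 0.05 (5*10⁶ CFU/mL). Incubated 3 days at 37 °C with shaking at 110 rpm. Growth taken as OD₆₀₀ on day 3 minus day 0, as % of drug-free wells. MIC₉₀ read visually from the curves. Clarithromycin as control. Two biological replicates, averaged.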

MCF7 = assay: Cytotoxicity against human MCF7 cells assessed as reduction in cell viability incubated for 72 hrs by SRB assay; format: toxicity, cell-based
A2780 = assay: Cytotoxicity against human A2780 cells assessed as reduction in cell viability incubated for 72 hrs by SRB assay; format: toxicity, cell-based
[2] = system: Mycolicibacterium smegmatis; assay: Antibacterial activity against Mycobacterium smegmatis mc2 155 expressing tomato RFP assessed as bacterial growth inhibition incubated for 3 days in 7H9 medium by RFP fluorescence based broth microdilution method; format: functional; conditions: mc2 155, 72 h, time 3 day
How it was run: (§1)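 Broth microdilution in 7H9 with 10 % ADS and 0.05 % Tween 80. Twofold nine-point dilution series. Inoculum 5 x 10⁵ cells/mL taken from a mid-log preculture. Incubation at 37 °C, 3 days for M. smegmatis and M. abscessus, 5 days for M. intracellulare. Read-out by RFP fluorescence (ex 544/em 590 nm). Controls were 1 % DMSO and 100 μM amikacin. MIC₉₀ from duplicates, averaged.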

[3] = system: Mycobacteroides abscessus; assay: Antibacterial activity against Mycobacterium abscessus ATCC 19977 expressing tomato RFP infected in human THP-1 cells assessed as bacterial growth inhibition incubated for 4 days in RPMI medium by RFP fluorescence based assay; format: functional; conditions: ATCC 19977, 96 h, time 4 day
How it was run: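 RFP M. abscessus washed, moved into RPMI, filtered through 5 µm and opsonised with 10 % human serum for 30 min. THP-1 cells infected at MOI 5:1 with PMA 40 ng/mL for 4 h at 37 °C, then washed. Infected cells (1x10⁵/well) given a ten-point twofold series. Incubated 4 days at 37 °C, 5 % CO₂. Cells PFA-fixed and DAPI-stained. RFP quantified by imaging. Controls were DMSO and 1.5 µM bedaquiline. Duplicate.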

[4] = system: Mycobacteroides abscessus; assay: Antibacterial activity against Mycobacterium abscessus ATCC 19977 expressing tomato RFP assessed as bacterial growth inhibition incubated for 3 days in MHII medium by RFP fluorescence based broth microdilution method; format: functional; conditions: ATCC 19977, 72 h, time 3 day
How it was run: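 Broth microdilution in MHII broth with 0.05 % Tween 80, against the RFP-expressing strain. Twofold nine-point dilution series. Inoculum 5 x 10⁵ cells/mL from a mid-log preculture. Incubated 3 days at 37 °C. Read-out by RFP fluorescence (ex 544/em 590 nm). Controls were 1 % DMSO and 100 μM amikacin. MIC₉₀ from duplicates, averaged.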

A-375 = assay: Cytotoxicity against human A-375 cells assessed as reduction in cell viability incubated for 72 hrs by SRB assay; format: toxicity, cell-based
[5] = system: Mycobacterium tuberculosis; assay: Antibacterial activity against Mycobacterium tuberculosis H37Rv ATCC 27294 assessed as bacterial growth inhibition incubated for 7 days in 7H9 medium by optical density based microplate reader analysis; format: functional; conditions: H37Rv ATCC 27294, 168 h, time 7 day
How it was run: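 Compounds serially diluted in flat-bottom 96-well plates. Mid-log culture mixed in to a final OD₆₀₀ of 0.05. Sealed plates incubated in humidified boxes at 37 °C for 7 days with shaking at 80 rpm. Turbidity read at 600 nm. MIC₉₀ taken from dose–response curves. Two biological replicates, averaged.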

HEK293 = assay: Cytotoxicity against HEK293 cells assessed as reduction in cell viability incubated for 72 hrs by SRB assay; format: toxicity, cell-based, Homo sapiens
[6] = Kinetic solubility of compound in PBS at 0.78 to 500 uM measured immediately by nephelometric method; format: physicochemical; conditions: buffer, dose 0.78-500 µM
How it was run: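 DMSO stocks prediluted in DMSO, then diluted 1:50 into PBS (2 % DMSO final) and read immediately by nephelometry at 0.78–500 μM; blank-corrected data fitted by segmental regression; quadruplicates from one stock.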

[7] = system: Mycobacteroides abscessus; assay: Bactericidal activity against Mycobacterium abscessus ATCC 19977 assessed as reduction in viable bacteria at 6.25 uM incubated for 4 days by microplate dilution assay relative to control; format: functional; conditions: time 4 day
HT-29 = assay: Cytotoxicity against human HT-29 cells assessed as reduction in cell viability incubated for 72 hrs by SRB assay; format: toxicity, cell-based
[8] = system: Mycobacteroides abscessus; assay: Antibacterial activity against Mycobacterium abscessus Bamboo harboring inactive clarithromycin-sensitive erm41 C28 sequevar assessed as bacterial growth inhibition incubated for 3 days in 7H9 medium by optical density based method; format: functional; conditions: 72 h, time 3 day
[9] = system: Mycobacteroides abscessus; assay: Antibacterial activity against Mycobacterium abscessus ATCC 19977 expressing tomato RFP assessed as bacterial growth inhibition incubated for 3 days in 7H9 medium by RFP fluorescence based broth microdilution method; format: functional; conditions: ATCC 19977, 72 h, time 3 day; how it was run: as §1
[10] = system: Mycobacteroides abscessus; assay: Bactericidal activity against Mycobacterium abscessus ATCC 19977 assessed as reduction in viable bacteria at 3.13 uM incubated for 4 days by microplate dilution assay relative to control; format: functional; conditions: time 4 day
How it was run: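 After 4 days in the microplate dilution assay, 10 µl samples (undiluted or 1:100) were plated on 7H10 with glycerol, ADS and 400 µg/mL hygromycin. Colonies counted after 4 days at 37 °C. Done in triplicate. CFU/mL compared with the inoculum counted before incubation.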

HeLa = assay: Cytotoxicity against human HeLa cells assessed as reduction in cell viability incubated for 72 hrs by SRB assay; format: toxicity, cell-based
[11] = system: Mycobacterium intracellulare; assay: Antibacterial activity against Mycobacterium intracellulare ATCC 35761 expressing tomato RFP assessed as bacterial growth inhibition incubated for 5 days in 7H9 medium by RFP fluorescence based broth microdilution method; format: functional; conditions: ATCC 35761, 120 h, time 5 day; how it was run: as §1
[12] = Cytotoxicity against mouse NIH3T3 cells assessed as reduction in cell viability incubated for 72 hrs by SRB assay; format: toxicity, cell-based; conditions: mouse, NIH3T3 cells

| Compound | MIC90 [1] | EC50 (MCF7) | EC50 (A2780) | MIC90 [2] | MIC50 [3] | MIC90 [3] | MIC90 [4] | EC50 (A-375) | MIC90 [5] | EC50 (HEK293) | Kinetic_solubility [6] | Activity [7] | EC50 (HT-29) | MIC50 [8] | MIC90 [8] | MIC90 [9] | Activity [10] | EC50 (HeLa) | MIC90 [11] | EC50 at 72 h [12] |
| --- | --- | --- | --- | --- | --- | --- | --- | --- | --- | --- | --- | --- | --- | --- | --- | --- | --- | --- | --- | --- |
| CC[C@H]1OC(=O)[C@H](C)[C@@H](O[C@H]2C[C@@](C)(OC)[C@@H](O)[C@H](C)O2)[C@H](C)[C@@H](O[C@@H]2O[C@H](C)C[C@H](N(C)C)[C@H]2O)[C@](C)(OC)C[C@@H](C)C(=O)[C@H](C)[C@@H](O)[C@]1(C)O [CLARITHROMYCIN] | 0.27 µM (≈ 0.202 µg/mL) | – | – | – | – | – | – | – | – | – | – | – | – | – | – | – | – | – | – | – |
| O=C(N[C@H](Cc1ccccc1)C(=O)Nc1ccccc1N1CC[S+]([O-])CC1)c1cccs1 | > 100 µM | > 30 µM | > 30 µM | 1.56 µM (≈ 0.729 µg/mL) | 3.13 µM (≈ 1.46 µg/mL) | 25 µM (≈ 11.7 µg/mL) | 6.25 µM (≈ 2.92 µg/mL) | > 30 µM | 0.4 µM (≈ 0.187 µg/mL) | > 30 µM | 271 µM | 99% | > 30 µM | 0.33 µM (≈ 0.154 µg/mL) | 2 µM (≈ 0.935 µg/mL) | 3.13 µM (≈ 1.46 µg/mL) | 58% | > 30 µM | 0.1 µM (≈ 0.0468 µg/mL) | > 30 µM |
| O=C(N[C@H](Cc1ccccc1)C(=O)Nc1ccccc1N1CCSCC1)c1cccs1 | – | 16.4 µM | 19.8 µM | 3.13 µM (≈ 1.41 µg/mL) | 12.5 µM (≈ 5.65 µg/mL) | > 100 µM | 50 µM (≈ 22.6 µg/mL) | > 30 µM | 6.25 µM (≈ 2.82 µg/mL) | 19.1 µM | 34 µM | – | > 30 µM | 2.5 µM (≈ 1.13 µg/mL) | 14 µM (≈ 6.32 µg/mL) | 12.5 µM (≈ 5.65 µg/mL) | – | > 30 µM | 0.78 µM (≈ 0.352 µg/mL) | > 30 µM |
| O=C(N[C@H](Cc1ccccc1)C(=O)Nc1ccccc1N1CCSCC1)c1ccccc1F | – | 13.6 µM | 14.9 µM | 3.13 µM (≈ 1.45 µg/mL) | 12.5 µM (≈ 5.79 µg/mL) | > 100 µM | 50 µM (≈ 23.2 µg/mL) | 18.6 µM | 6.25 µM (≈ 2.9 µg/mL) | 6.3 µM | 28 µM | – | > 30 µM | 3 µM (≈ 1.39 µg/mL) | 18 µM (≈ 8.34 µg/mL) | 12.5 µM (≈ 5.79 µg/mL) | – | > 30 µM | 0.78 µM (≈ 0.362 µg/mL) | > 30 µM |
| CO[C@H]1/C=C/O[C@@]2(C)Oc3c(C)c(O)c4c(c3C2=O)C2=NC3(CCN(CC(C)C)CC3)NC2=C(NC(=O)/C(C)=C\C=C\[C@H](C)[C@H](O)[C@@H](C)[C@@H](O)[C@@H](C)[C@H](OC(C)=O)[C@@H]1C)C4=O [RIFABUTIN] | 1.1 µM (≈ 0.932 µg/mL) | – | – | – | – | – | – | – | – | – | – | – | – | – | 3 µM (≈ 2.54 µg/mL) | – | – | – | – | – |
| O=C(N[C@H](Cc1ccccc1)C(=O)Nc1ccccc1N1CCS(=O)(=O)CC1)c1cccs1 | – | > 30 µM | 23.6 µM | 1.56 µM (≈ 0.754 µg/mL) | 0.78 µM (≈ 0.377 µg/mL) | 6.25 µM (≈ 3.02 µg/mL) | 3.13 µM (≈ 1.51 µg/mL) | > 30 µM | 0.2 µM (≈ 0.0967 µg/mL) | > 30 µM | 62 µM | 99% | > 30 µM | 0.24 µM (≈ 0.116 µg/mL) | 1.7 µM (≈ 0.822 µg/mL) | 3.13 µM (≈ 1.51 µg/mL) | 95% | > 30 µM | 0.1 µM (≈ 0.0484 µg/mL) | > 30 µM |
| O=C(N[C@H](Cc1ccccc1)C(=O)Nc1ccccc1N1CC[S+]([O-])CC1)c1ccccc1F | 100 µM (≈ 48 µg/mL) | > 30 µM | > 30 µM | – | 0.78 µM (≈ 0.374 µg/mL) | 12.5 µM (≈ 5.99 µg/mL) | 3.13 µM (≈ 1.5 µg/mL) | > 30 µM | – | > 30 µM | 431 µM | 99% | > 30 µM | 0.4 µM (≈ 0.192 µg/mL) | 2.1 µM (≈ 1.01 µg/mL) | 6.25 µM (≈ 3 µg/mL) | 81% | > 30 µM | 0.1 µM (≈ 0.048 µg/mL) | > 30 µM |
| O=C(N[C@H](Cc1ccc(O)cc1)C(=O)Nc1cc(F)ccc1N1CCS(=O)(=O)CC1)c1ccccc1F | – | > 30 µM | > 30 µM | 6.25 µM (≈ 3.31 µg/mL) | 3.13 µM (≈ 1.66 µg/mL) | 25 µM (≈ 13.2 µg/mL) | 6.25 µM (≈ 3.31 µg/mL) | > 30 µM | 0.78 µM (≈ 0.413 µg/mL) | > 30 µM | 158 µM | – | > 30 µM | 1.1 µM (≈ 0.583 µg/mL) | 13 µM (≈ 6.88 µg/mL) | 6.25 µM (≈ 3.31 µg/mL) | – | > 30 µM | 0.2 µM (≈ 0.106 µg/mL) | > 30 µM |
